Most compounds without a hit are left out; they make up all but 2.3% or so of the library.
MC4R antag cAMP = human MC4R antagonism in cAMP assay | AID 540295 | inhibition, % at 6.5 µM | MC4R-expressing cells, MTII-stimulated cAMP, LANCE TR-FRET | 360,000 tested, 0.48% active;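 active = inhibition above its plate's cutoff, the mean of tested wells on that plate plus 3 SD, cut at about 29% in these data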;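 note: 0% = Melanotan II alone and 100% = Melanotan II plus saturating MCL0020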
Target sequence (P32245 whole entry, looked up): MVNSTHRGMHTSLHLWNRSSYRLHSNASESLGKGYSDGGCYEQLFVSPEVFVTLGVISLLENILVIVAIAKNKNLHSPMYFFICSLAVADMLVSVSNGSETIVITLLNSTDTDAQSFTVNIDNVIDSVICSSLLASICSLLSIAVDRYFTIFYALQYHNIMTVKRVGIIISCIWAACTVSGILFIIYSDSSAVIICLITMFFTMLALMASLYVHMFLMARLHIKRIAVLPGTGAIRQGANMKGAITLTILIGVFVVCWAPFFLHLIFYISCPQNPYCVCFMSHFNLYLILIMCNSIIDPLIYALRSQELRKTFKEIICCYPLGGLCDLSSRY
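System: U2OS cells stably expressing human melanocortin 4 receptor (MC4R). Reagent: Melanotan II challenge after compound preincubation. Doses: 6.5 µM. Times: 30-min compound, 1-h challenge, 1-h detection, room temperature. Measured by: TR-FRET with Eu-cAMP and labeled anti-cAMP, 671 nm. Replicates: singlicate.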
bovine MsrA act = activators of bovine methionine sulfoxide reductase A; 360,000 tested, 0.3% active; purified bovine MsrA, absorbance read-out; activation, % at 10.6 µM; in the data active = activation above about 7.5%;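 note: 0% = vehicle and 100% = reference activator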
MC4R barr agon = human MC4R agonism via beta-arrestin; P32245; U2OS MC4R beta-arrestin complementation, luminescence; percent of melanotan II response, DMSO zero; activation, % at 8.9 µM; 360,000 tested, 0.98% active;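 active = activation above a per-plate cutoff, the mean activation of sample wells on that plate plus 3 SD, cut at about 8% in these data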
MsrA inhibitor = inhibits bovine methionine sulfoxide reductase A; 360,000 tested, 0.75% active; AID 651718; inhibition, % at 15.5 µM; purified bovine MsrA, absorbance read-out; in the data active = inhibition above about 4.5%;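 note: 0% = vehicle wells with enzyme and 100% = reference inhibitor wells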
An asterisk follows results filed as active; . = no result given.

SMILES	MC4R antag cAMP	bovine MsrA act	MC4R barr agon	MsrA inhibitor
NC(=O)C1(N2CCCCC2)CCN(C(=S)Nc2ccc(F)cc2)CC1	-2	-14	8.5*	1
O=C(CSc1nnc(COc2ccc(Cl)cc2Cl)o1)Nc1ccccn1	6	-7	8.9*	0
CCOc1cc(C)c(S(=O)(=O)Nc2ccc(F)cc2)cc1C	20	2	16*	1
COc1ccc(/C=N/N=C2/NC(=O)C(CC(=O)NC(N)=O)S2)cc1 (stereo not drawn)	6	-2	-2	3
Cc1cccc(-n2nnnc2SCC(=O)c2cc(C)n(CC3CCCO3)c2C)c1 (stereo not drawn)	-3	0	0	1
COc1ccc(C)cc1S(=O)(=O)n1nc(C)cc1C	7	-5	1	-1
CN(C)CCN(C(=O)C1CCCCC1)c1nc2cc3c(cc2s1)OCCO3	-4	-1	0	-1
CCCn1c(CCNc2nc(-c3cccc(Br)c3)cs2)nc2ccccc21	9	-1	8.4*	1
CCCN(CCC)Cc1c(C(=O)N/N=C/CCc2ccccc2)nnn1-c1nonc1N	9	-1	9.2*	-1
CCOC(=O)N=S(=O)(Oc1ccc([N+](=O)[O-])cc1)c1ccccc1 (stereo not drawn)	-1	-5	-2	0
CN(C(=O)COC(=O)/C=C/c1ccc2ccccc2n1)C1CCS(=O)(=O)C1 (stereo not drawn)	-8	-3	-1	3
COc1ccc(C(=O)Nc2ccccc2-c2nnn(CC(=O)Nc3ccc4c(c3)OCCO4)n2)cc1	-3	8.5*	-1	0
COc1ccc2cc3cc(C(=O)NCCC(C)C)oc3nc2c1	11	-2	8.8*	1
CC(=NNS(=O)(=O)c1ccc([N+](=O)[O-])cc1)c1ccc(C)cc1	-2	-3	0	0
COc1ccc(OCCNc2cc(Cl)ccc2[N+](=O)[O-])cc1	13	-1	10*	1
Clc1cccc(-c2ccc(CNCc3ccccn3)o2)c1	22	-1	2	0
Cc1c(CCOC(=O)CC23CC4CC(CC(C4)C2)C3)sc[n+]1CC(=O)c1ccc(Br)cc1	0	-1	0	-1
CCNC(=O)O/N=C(\C)c1sc(-c2ccc(Cl)cc2)nc1C	18	-4	0	4.6*
CCC(C)c1ccc(S(=O)(=O)N2CCN(C(=O)COc3ccc4c(C)cc(=O)oc4c3)CC2)cc1 (stereo not drawn)	8	1	-3	2
O=C(Nc1ncc(Cc2ccc(SC(F)F)cc2)s1)c1ccc(OC(F)F)cc1	11	-2	33*	1
CCOC(=O)c1nnn(-c2nonc2N)c1CSc1ccccn1	6	8.0*	-1	-1
CCOc1ccc(NC(=O)COc2nsnc2N2CCCCC2)cc1	-2	-2	9.0*	1
Cc1ccc(-c2ccc(/C=N/NC(N)=S)o2)cc1	3	-4	-2	3
CC(C)Oc1cccc(C(=O)C2CCCN(S(C)(=O)=O)C2)c1 (stereo not drawn)	29*	-1	1	1
O=C(/C=C/c1c(F)cccc1Cl)Nc1cccnc1	8	1	2	0
SMILES	MC4R antag cAMP	bovine MsrA act	MC4R barr agon	MsrA inhibitor
O=[N+]([O-])c1cc(Cl)ccc1Sc1cccc2cccnc12	5	-2	8.8*	1
CCOC(=O)C(=CNc1ccc2c(c1)CCN2C(C)=O)C(=O)OCC	-5	-5	0	4.9*
CCOC(=O)/C=C/C(=O)NNC(=O)c1ccccc1Cl	1	-7	-2	2
CCCCOc1ccc(C(=O)N/C(=C\c2cccc([N+](=O)[O-])c2)C(=O)OCCC)cc1	16	-3	8.8*	-1
CCOC(=O)N1CCC(NC(=O)Cn2cc3c(n2)CCC(C)C3)CC1 (stereo not drawn)	7	3	0	1
COc1ccc(C(=O)Nc2ccc(Nc3ccccc3)cc2)cc1Br	-3	-3	9.4*	0
CC1(C)CN=c2s/c(=C\c3ccc(Cl)cc3)c(=O)n2C1	11	-1	-1	3
COc1ccccc1NS(=O)(=O)c1cccc(NC(=O)Nc2ccccc2)c1	8	-5	0	-1
COc1ccc(N(CC(=O)N/N=C/c2ccc(N(C)C)cc2)S(=O)(=O)c2ccccc2)cc1	19	-3	0	4.6*
O=C(/C=C/c1ccc2c(c1)OCO2)Nc1nc(-c2ccccc2)cs1	4	-3	4	4.8*
CC1(C)C(CC(=O)O)CC1C(=O)O (stereo not drawn)	-3	6	-1	1
COCCNC(=O)C(c1cccs1)N(Cc1ccccc1)C(=O)Cn1nnc2ccccc21 (stereo not drawn)	25	1	1	-2
CC(C)(C)c1nc(N)nc(=O)[nH]1	-1	-6	-1	0
CCc1ccccc1NC(=O)Cn1nc(C(F)(F)F)c2c1CCC2	-3	-2	0	1
Cc1ccccc1-c1nn2c(-c3ccccc3)nnc2s1	1	-5	-1	0
CCc1cc2ccc(C)cc2nc1SCC(=O)Nc1c[nH]c(=O)[nH]c1=O	0	-7	-1	1
C/C(=N\NS(=O)(=O)c1ccc([N+](=O)[O-])cc1)c1ccc(NC(=O)c2ccco2)cc1	8	-4	0	4.6*
Cn1c(SCC(=O)Nc2ccccc2)nnc1-c1ccc(NC(=O)CCc2ccccc2)cc1	0	2	9.3*	1
CCOC(=O)c1cccc(S(=O)(=O)N(CCO)Cc2cc3cc(OC)ccc3[nH]c2=O)c1	3	-5	-2	.
O=C(/C=C/c1ccc2c(c1)OCO2)Nc1c(C(=O)O)[nH]c2ccccc12	2	-2	-3	4.7*
Cc1nn(CCO)c2nc(-c3cccs3)cc(C(F)(F)F)c12	-6	-14	8.5*	3
O=C(CCc1ccccc1)NCCC1=CCCCC1	11	-3	2	0
OC(CNCc1ccccc1F)COc1cccc2ccccc12 (stereo not drawn)	0	0	2	0
CC(C)C(=O)Nc1ccc(S(=O)(=O)Nc2nccc(/C=C/c3ccccc3)n2)cc1	-1	-4	0	4.6*
Cc1ccc(-c2csc3nc(-c4ccncc4)[nH]c(=O)c23)cc1	11	1	5	0
SMILES	MC4R antag cAMP	bovine MsrA act	MC4R barr agon	MsrA inhibitor
COc1ccc(CC(=O)Nc2ccccc2N2CCCC2)cc1OC	-1	-6	-4	1
CSc1cccc(NC(=O)NCc2cccc(CNC(=O)Nc3cccc(SC)c3)c2)c1	12	-4	-3	1
Cc1ccc(O)c(NC2=C(Cl)C(=O)N(Cc3ccccc3)C2=O)c1	2	-13	8.7*	1
Nc1c(C(=O)O)sc2nc3c(cc12)CCCC3	-6	3	-2	1
Cc1ccc(NC2=C(Cl)C(=O)c3ccccc3C2=O)cc1	1	-2	-1	2
Cc1cc(C(=O)Nc2ccc(N3CCCC3)c(Cl)c2)ccc1[N+](=O)[O-]	5	-1	-1	0

Screening data: PubChem, The Scripps Research Institute Molecular Screening Center
